Assay results from ChEMBL document CHEMBL5705901, “Exploiting selective BCL-2 family inhibitors to dissect cell survival dependencies and define improved strategies for cancer therapy” (Sci Transl Med, 2015).

Experiments:
[1] = target: Apoptosis regulator Bcl-2 (Homo sapiens, UniProt P10415); experiment: Binding affinity to Bcl-2 (unknown origin) assessed as dissociation constant incubated for 1 hrs by TR-FRET assay
[2] = target: Bcl-2-like protein 1 (Homo sapiens, UniProt Q07817); experiment: Binding affinity to Bcl-xl (unknown origin) assessed as dissociation constant incubated for 1 hrs by TR-FRET assay
[3] = target: Induced myeloid leukemia cell differentiation protein Mcl-1 (Homo sapiens, UniProt Q07820); experiment: Binding affinity to MCL-1 (unknown origin) assessed as dissociation constant incubated for 1 hrs by TR-FRET assay
[4] = target: T1, Bcl-2-like protein 2 (Homo sapiens, UniProt Q92843); experiment: Binding affinity to BCL-W (unknown origin) assessed as dissociation constant incubated for 1 hrs by TR-FRET assay
T1 sequence (Q92843 whole entry): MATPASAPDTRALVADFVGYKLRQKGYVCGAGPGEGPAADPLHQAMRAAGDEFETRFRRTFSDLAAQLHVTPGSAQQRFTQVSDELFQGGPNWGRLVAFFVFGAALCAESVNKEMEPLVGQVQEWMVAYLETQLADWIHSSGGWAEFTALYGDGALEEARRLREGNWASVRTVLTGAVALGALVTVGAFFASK

[5] = tested on: MOLT-4; experiment: Antiproliferative activity against Bcl-xl dependent human MOLT-4 cells assessed as reduction in cell viability by measuring effect concentration by CellTiter-Glo reagent based assay; assay type: functional
[6] = Toxicity in Sprague-Dawley rat assessed as inhibition of granulopoiesis by measuring reduction in neutrophil count at 30 mg/kg, po administered daily for 5 days measured on day 6 by microscopic analysis relative to control; assay type: organism-based; parameters: scale not given: the % may be the effect or the level left; settings: in vivo, 144 h, time 6 day
In short: (§1)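 Male Sprague-Dawley rats, n = 10 per group: docetaxel 5 mg/kg i.v. once, or oral inhibitor daily for 5 days (30, 50 or 7 mg/kg depending on agent), alone or combined with docetaxel, against vehicles. Total neutrophil and platelet counts in blood collected on day 6; Tukey-Kramer test versus vehicle.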

[7] = Toxicity in Sprague-Dawley rat assessed as inhibition of granulopoiesis by measuring reduction in neutrophil count at 30 mg/kg, po administered daily for 5 days measured on day 6 in the presence of docetaxel by microscopic analysis relative to control; assay type: organism-based; settings: in vivo, 144 h, time 6 day; in short: as §1
[8] = Toxicity in Sprague-Dawley rat assessed as inhibition of […] by measuring reduction in circulating platelets at 30 mg/kg, po administered daily for 5 days and measured on day 6 by microscopic analysis; assay type: organism-based; settings: in vivo, 144 h, time 6 day; in short: as §1
[9] = Toxicity in Sprague-Dawley rat assessed as inhibition of granulopoiesis by measuring reduction in neutrophil count at 50 mg/kg, po administered daily for 5 days measured on day 6 by microscopic analysis relative to control; assay type: organism-based; parameters: scale not given: the % may be the effect or the level left; settings: in vivo, 144 h, time 6 day; in short: as §1
[10] = Toxicity in Sprague-Dawley rat assessed as inhibition of granulopoiesis by measuring reduction in neutrophil count at 50 mg/kg, po administered daily for 5 days measured on day 6 in presence of docetaxel by microscopic analysis relative to control; assay type: organism-based; settings: in vivo, 144 h, time 6 day; in short: as §1
[11] = Toxicity in Sprague-Dawley rat assessed as inhibition of […] by measuring reduction in circulating platelets at 50 mg/kg, po administered daily for 5 days and measured on day 6 by microscopic analysis; assay type: organism-based; settings: in vivo, 144 h, time 6 day; in short: as §1

Sequence of Induced myeloid leukemia cell differentiation protein Mcl-1 (Q07820 whole entry): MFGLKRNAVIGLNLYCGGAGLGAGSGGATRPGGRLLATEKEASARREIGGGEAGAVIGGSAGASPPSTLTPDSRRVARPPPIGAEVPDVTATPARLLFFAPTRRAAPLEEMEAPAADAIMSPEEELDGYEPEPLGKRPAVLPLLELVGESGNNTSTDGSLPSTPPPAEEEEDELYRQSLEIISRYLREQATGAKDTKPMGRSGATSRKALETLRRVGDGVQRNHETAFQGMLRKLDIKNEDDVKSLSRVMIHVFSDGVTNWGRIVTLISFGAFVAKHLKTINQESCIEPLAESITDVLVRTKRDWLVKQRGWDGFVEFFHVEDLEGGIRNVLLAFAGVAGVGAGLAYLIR
Sequence of Apoptosis regulator Bcl-2 (P10415 whole entry): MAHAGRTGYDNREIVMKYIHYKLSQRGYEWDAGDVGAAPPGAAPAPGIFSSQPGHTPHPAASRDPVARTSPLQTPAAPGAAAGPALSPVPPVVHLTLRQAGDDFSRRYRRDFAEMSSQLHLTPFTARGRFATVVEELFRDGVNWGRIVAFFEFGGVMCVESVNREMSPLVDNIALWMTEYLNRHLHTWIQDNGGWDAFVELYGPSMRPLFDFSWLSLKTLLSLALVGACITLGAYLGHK
Sequence of Bcl-2-like protein 1 (Q07817 whole entry): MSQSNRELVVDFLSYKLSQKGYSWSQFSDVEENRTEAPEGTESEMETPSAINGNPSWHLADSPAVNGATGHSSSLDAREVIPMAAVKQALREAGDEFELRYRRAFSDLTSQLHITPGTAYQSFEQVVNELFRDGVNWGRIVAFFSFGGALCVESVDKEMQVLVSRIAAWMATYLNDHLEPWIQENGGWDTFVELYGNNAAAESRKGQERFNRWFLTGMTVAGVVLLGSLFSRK

| SMILES | Ki [1] [nM] | Ki [2] [nM] | Ki [3] [nM] | Ki [4] [nM] | EC50 [5] [nM] | Activity [6] [%] | Activity [7] | Activity [8] | Activity [9] [%] | Activity [10] | Activity [11] |
| --- | --- | --- | --- | --- | --- | --- | --- | --- | --- | --- | --- |
| CC1(C)CCC(CN2CCN(c3ccc(C(=O)NS(=O)(=O)c4ccc(N[C@H](CCN5CCOCC5)CSc5ccccc5)c(S(=O)(=O)C(F)(F)Cl)c4)cc3)CC2)=C(c2ccc(Cl)cc2)C1 | 0.048 | 0.463 | > 3900 | 2 | 134 | 41 | Toxic | Toxic |  |  |  |
| CO[C@H]1CC[C@H](CNc2ccc(S(=O)(=O)NC(=O)c3ccc(N4CCN(CC5=C(c6ccc(Cl)cc6)CC(C)(C)CC5)CC4)cc3Oc3cnc4[nH]ccc4c3)cc2[N+](=O)[O-])CC1 [A-1211212] | < 0.01 | 14 | > 444 | 852 | > 5000 |  |  |  | 41 | Toxic | Non-Toxic |
